In ChEMBL document CHEMBL4257503, “N-Acetyl-3-aminopyrazoles block the non-canonical NF-kB cascade by selectively inhibiting NIK” (Medchemcomm, 2018):
pIC50: −log10 of the molar value.

Assays:
[1] = target: T1, Inhibitor of nuclear factor kappa-B kinase subunit beta (Homo sapiens, UniProt O14920); assay: Inhibition of recombinant human full-length N-terminal GST-fused/His6-tagged IKKbeta (M1 to S756 residues) expressed in Sf9 insect cells using ERLLDDRHDSGLDSMKDEE peptide as substrate measured after 60 mins by ADP-Glo kinase assay
T1 sequence (O14920 whole entry): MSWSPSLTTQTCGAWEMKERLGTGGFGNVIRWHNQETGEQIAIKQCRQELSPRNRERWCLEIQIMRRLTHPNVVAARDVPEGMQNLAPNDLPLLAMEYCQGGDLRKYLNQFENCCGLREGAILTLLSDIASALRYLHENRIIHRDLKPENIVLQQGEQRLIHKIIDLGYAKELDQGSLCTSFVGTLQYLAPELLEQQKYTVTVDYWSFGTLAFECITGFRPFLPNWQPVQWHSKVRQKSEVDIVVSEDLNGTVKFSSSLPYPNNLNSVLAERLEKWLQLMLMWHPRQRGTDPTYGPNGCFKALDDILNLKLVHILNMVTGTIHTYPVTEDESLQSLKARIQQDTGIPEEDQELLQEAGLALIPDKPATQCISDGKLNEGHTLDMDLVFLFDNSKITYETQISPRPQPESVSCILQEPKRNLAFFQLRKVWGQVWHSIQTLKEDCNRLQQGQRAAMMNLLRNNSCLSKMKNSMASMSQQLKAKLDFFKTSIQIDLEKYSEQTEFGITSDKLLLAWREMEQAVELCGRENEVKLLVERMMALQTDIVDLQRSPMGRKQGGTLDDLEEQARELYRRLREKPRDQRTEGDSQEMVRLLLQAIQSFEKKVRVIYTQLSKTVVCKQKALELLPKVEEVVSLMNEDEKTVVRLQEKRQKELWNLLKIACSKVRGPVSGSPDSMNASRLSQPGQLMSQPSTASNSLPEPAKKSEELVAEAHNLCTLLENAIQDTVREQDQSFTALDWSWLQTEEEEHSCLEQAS

[2] = target: T2, Inhibitor of nuclear factor kappa-B kinase subunit epsilon (Homo sapiens, UniProt Q14164); assay: Inhibition of recombinant human full-length N-terminal GST-fused/His6-tagged IKKepsilon (M1 to V716 residues) expressed in Sf9 insect cells using ERLLDDRHDSGLDSMKDEE peptide as substrate measured after 60 mins by ADP-Glo kinase assay
T2 sequence (Q14164 whole entry): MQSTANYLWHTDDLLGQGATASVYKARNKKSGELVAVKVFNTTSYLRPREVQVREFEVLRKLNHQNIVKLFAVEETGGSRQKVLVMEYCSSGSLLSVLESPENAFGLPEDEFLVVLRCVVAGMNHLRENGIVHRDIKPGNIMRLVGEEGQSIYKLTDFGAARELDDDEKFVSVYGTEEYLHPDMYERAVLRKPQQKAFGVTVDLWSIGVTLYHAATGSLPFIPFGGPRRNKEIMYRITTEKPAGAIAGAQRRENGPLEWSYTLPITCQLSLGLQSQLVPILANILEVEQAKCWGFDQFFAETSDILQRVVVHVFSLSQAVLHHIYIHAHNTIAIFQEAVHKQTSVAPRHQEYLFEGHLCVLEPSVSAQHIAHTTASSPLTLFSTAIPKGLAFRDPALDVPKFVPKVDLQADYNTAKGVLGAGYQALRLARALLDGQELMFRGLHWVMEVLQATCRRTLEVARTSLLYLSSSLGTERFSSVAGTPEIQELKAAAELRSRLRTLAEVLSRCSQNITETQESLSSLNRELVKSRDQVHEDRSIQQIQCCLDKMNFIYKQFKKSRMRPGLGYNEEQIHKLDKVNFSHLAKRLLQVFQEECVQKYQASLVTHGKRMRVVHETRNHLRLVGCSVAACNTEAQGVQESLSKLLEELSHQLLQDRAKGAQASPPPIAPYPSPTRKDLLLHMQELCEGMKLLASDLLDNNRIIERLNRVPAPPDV

[3] = target: Mitogen-activated protein kinase kinase kinase 14 (Homo sapiens, UniProt Q99558); assay: Inhibition of recombinant human full-length N-terminal GST-fused/His6-tagged NIK (M1 to P947 residues) expressed in Sf9 insect cells using AKDVDQGSLCTSFVGTLQY peptide as substrate measured after 60 mins by ADP-Glo kinase assay
[4] = target: T3, Inhibitor of nuclear factor kappa-B kinase subunit alpha (Homo sapiens, UniProt O15111); assay: Inhibition of recombinant full length human His-tagged IKKalpha expressed in baculovirus expression system using ERLLDDRHDSGLDSMKDEE peptide as substrate measured after 60 mins by ADP-Glo kinase assay
T3 sequence (O15111 whole entry): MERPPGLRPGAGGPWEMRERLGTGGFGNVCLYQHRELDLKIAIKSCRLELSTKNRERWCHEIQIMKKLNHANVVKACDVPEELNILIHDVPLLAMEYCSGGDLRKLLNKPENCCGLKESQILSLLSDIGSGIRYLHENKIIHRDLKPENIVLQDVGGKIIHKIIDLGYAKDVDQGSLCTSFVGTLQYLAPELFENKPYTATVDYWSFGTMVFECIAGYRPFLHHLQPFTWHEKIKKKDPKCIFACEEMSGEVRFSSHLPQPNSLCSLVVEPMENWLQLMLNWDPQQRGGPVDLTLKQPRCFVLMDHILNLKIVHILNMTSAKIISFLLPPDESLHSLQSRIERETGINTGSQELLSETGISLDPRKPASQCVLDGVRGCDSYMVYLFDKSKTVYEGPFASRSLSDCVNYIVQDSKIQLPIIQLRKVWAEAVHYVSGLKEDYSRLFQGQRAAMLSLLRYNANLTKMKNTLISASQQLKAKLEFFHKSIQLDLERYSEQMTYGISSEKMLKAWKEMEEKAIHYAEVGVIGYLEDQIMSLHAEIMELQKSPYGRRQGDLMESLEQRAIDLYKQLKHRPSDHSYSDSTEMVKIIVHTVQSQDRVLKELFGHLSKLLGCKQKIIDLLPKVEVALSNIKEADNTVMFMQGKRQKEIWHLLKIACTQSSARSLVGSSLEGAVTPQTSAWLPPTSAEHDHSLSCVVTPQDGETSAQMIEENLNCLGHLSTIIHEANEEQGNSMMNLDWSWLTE
Method in brief: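 Recombinant human IKKα, peptide substrate 100 µM, enzyme 8 ng/µL, ATP 1 µM in Tris-HCl pH 7.5 buffer with MgCl2, MnCl2, DTT, Na3VO4, BSA; 25°C, 60 min; ADP-Glo luminescence. Ten concentrations 0.005–100 µM; IC50 by nonlinear regression; means ± SD of three independent experiments.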

Sequence of Mitogen-activated protein kinase kinase kinase 14 (Q99558 whole entry, the tested form may be a part): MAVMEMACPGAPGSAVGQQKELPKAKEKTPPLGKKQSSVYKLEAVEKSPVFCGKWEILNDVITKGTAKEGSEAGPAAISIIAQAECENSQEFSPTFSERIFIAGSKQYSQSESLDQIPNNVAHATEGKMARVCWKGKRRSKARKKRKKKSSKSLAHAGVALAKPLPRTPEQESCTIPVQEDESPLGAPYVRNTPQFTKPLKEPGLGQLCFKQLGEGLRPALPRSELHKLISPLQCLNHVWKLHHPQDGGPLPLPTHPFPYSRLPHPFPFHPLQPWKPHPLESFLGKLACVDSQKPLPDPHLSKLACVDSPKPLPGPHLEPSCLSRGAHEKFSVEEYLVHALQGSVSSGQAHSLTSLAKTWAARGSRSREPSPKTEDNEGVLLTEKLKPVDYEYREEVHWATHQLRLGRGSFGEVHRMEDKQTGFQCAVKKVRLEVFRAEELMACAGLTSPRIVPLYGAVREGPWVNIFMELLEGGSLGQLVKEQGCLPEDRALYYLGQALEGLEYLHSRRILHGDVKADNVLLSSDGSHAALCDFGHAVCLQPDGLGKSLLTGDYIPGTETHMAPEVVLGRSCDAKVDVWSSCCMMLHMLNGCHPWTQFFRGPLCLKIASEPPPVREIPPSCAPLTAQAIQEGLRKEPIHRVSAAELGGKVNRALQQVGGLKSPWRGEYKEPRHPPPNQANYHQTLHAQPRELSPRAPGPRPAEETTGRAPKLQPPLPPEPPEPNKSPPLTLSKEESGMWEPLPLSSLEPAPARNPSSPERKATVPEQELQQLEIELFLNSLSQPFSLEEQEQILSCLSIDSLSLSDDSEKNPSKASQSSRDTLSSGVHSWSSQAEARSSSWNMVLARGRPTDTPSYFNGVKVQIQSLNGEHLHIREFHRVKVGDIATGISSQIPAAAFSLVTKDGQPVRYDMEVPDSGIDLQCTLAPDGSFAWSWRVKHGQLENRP

pIC50 [1]	pIC50 [2]	pIC50 [3]	pIC50 [4]	SMILES
< 4.00	< 4.00	< 4.00	< 4.00	CC(=O)n1nc(C)c(-c2cccc(C(F)(F)F)c2)c1N
< 4.00	< 4.00	< 4.00	< 4.00	Cc1ccc(-c2c(N)n[nH]c2C)cc1
4.32	< 4.00	4.90	< 4.00	CC(=O)n1nc(N)c(Br)c1C
< 4.00	< 4.00	< 4.00	< 4.00	Cc1c(-c2ccc(Cl)c(Cl)c2)c(N)nn1C(=O)C1CCC1
4.12	< 4.00	< 4.00	< 4.00	Cc1c(N)n[nH]c1-c1ccc(Cl)c(Cl)c1
< 4.00	< 4.00	< 4.00	< 4.00	CCCC(=O)n1nc(C)c(-c2ccc(Cl)c(Cl)c2)c1N
< 4.00	< 4.00	4.39	< 4.00	Cc1nn(C(=O)C2CCCC2)c(N)c1-c1ccc(Cl)c(Cl)c1
4.87	4.64	< 4.00	< 4.00	CC(=O)n1nc(C)c(Br)c1N
< 4.00	< 4.00	< 4.00	< 4.00	Cc1nn(C)c(N)c1-c1ccc(Cl)c(Cl)c1
< 4.00	< 4.00	< 4.00	< 4.00	Cc1cccc(-c2c(N)n[nH]c2C)c1
< 4.00	< 4.00	< 4.00	< 4.00	Cc1nn(C(=O)OC(C)(C)C)c(N)c1-c1ccc(Cl)c(Cl)c1
< 4.00	< 4.00	< 4.00	< 4.00	Cc1ccc(-c2c(N)n[nH]c2C)cc1C
< 4.00	< 4.00	4.24	< 4.00	Cc1nn(C(=O)c2ccncc2)c(N)c1-c1ccc(Cl)c(Cl)c1
4.06	< 4.00	< 4.00	< 4.00	Cc1[nH]nc(N)c1-c1cccc(Br)c1
< 4.00	< 4.00	< 4.00	< 4.00	CCc1nn(C(C)=O)c(N)c1-c1ccc(Cl)c(Cl)c1
< 4.00	< 4.00	< 4.00	< 4.00	Cc1[nH]nc(N)c1-c1cccc(OC(F)(F)F)c1
4.37	< 4.00	< 4.00	< 4.00	Cc1[nH]nc(N)c1-c1ccc2ccccc2c1
< 4.00	< 4.00	< 4.00	< 4.00	Cc1nn(C(=O)C2CC2)c(N)c1-c1ccc(Cl)cc1

pIC50 [1]	pIC50 [2]	pIC50 [3]	pIC50 [4]	SMILES
< 4.00	< 4.00	< 4.00	< 4.00	Cc1n[nH]c(N)c1-c1ccccc1
< 4.00	< 4.00	< 4.00	< 4.00	CCNC(=O)n1nc(C)c(-c2ccc(Cl)c(Cl)c2)c1N
4.22	< 4.00	< 4.00	4.05	Cc1[nH]nc(N)c1-c1ccc(Br)cc1
4.64	< 4.00	< 4.00	< 4.00	Cc1[nH]nc(N)c1-c1cc(C(F)(F)F)cc(C(F)(F)F)c1
4.65	< 4.00	< 4.00	< 4.00	Cc1[nH]nc(N)c1-c1cccc(C(F)(F)F)c1
< 4.00	< 4.00	< 4.00	< 4.00	Cc1[nH]nc(NC(=O)c2ccccn2)c1-c1ccc(Cl)c(Cl)c1
< 4.00	4.03	< 4.00	< 4.00	Cc1[nH]nc(N)c1-c1cccc(Cl)c1
4.29	< 4.00	< 4.00	< 4.00	Cc1[nH]nc(N)c1-c1ccc(Cl)c(Cl)c1
< 4.00	< 4.00	< 4.00	< 4.00	CC(=O)n1nc(N)c(-c2ccc(Cl)c(Cl)c2)c1C
< 4.00	< 4.00	< 4.00	4.46	Cc1[nH]nc(NC(=O)C(F)(F)F)c1-c1ccc(Cl)c(Cl)c1
< 4.00	< 4.00	< 4.00	< 4.00	Cc1[nH]nc(N)c1-c1ccc2c(c1)OCO2
< 4.00	< 4.00	< 4.00	< 4.00	Cc1nn(C(=O)c2cccnc2)c(N)c1-c1ccc(Cl)c(Cl)c1
< 4.00	< 4.00	4.40	< 4.00	CC(=O)n1nc(C)c(-c2ccc(C)c(C)c2)c1N
< 4.00	< 4.00	< 4.00	< 4.00	Cc1c(-c2ccc(Cl)c(Cl)c2)c(N)nn1C(=O)c1cccnc1
< 4.00	< 4.00	< 4.00	< 4.00	Cc1c(-c2ccc(Cl)c(Cl)c2)c(N)nn1C
< 4.00	< 4.00	< 4.00	< 4.00	CC(=O)n1nc(C)c(-c2cccc(Cl)c2)c1N
< 4.00	4.81	< 4.00	< 4.00	Cc1[nH]nc(N)c1-c1ccc(OCc2ccccc2)cc1
< 4.00	< 4.00	< 4.00	< 4.00	CC(=O)n1nc(C)c(-c2ccc(Cl)cc2)c1N
